# Source: PubChem
# A selection: hits, their analogues and other compounds. The true share with any hit is near 3.5%.
# PAFAH2 FP inh: PAFAH2 (human) inhibition. Q99487. recombinant PAFAH2, FP-rhodamine activity probe, fluorescence polarization. inhibition, % at 3.39 µM. actives 0.99% (n = 340,000);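 active means inhibition above the mean over all tested compounds plus 3 SD, cut at about 30% in these data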;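 further: inhibitors block probe labeling of enzyme so polarization drops; 0% = enzyme with DMSO and 100% = wells lacking PAFAH2 protein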
# Apaf1 inhib: blocks human Apaf-1 apoptosome activity | reconstituted apoptosome caspase-3 activity, DEVD-Rh110 fluorescence | inhibition, % at 20 µM | actives 0.71% (n = 330,000) | AID 489030; active means inhibition of at least 40% at 20 µM;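 further: plate controls were DMSO wells for no effect and DEVD-CHO caspase inhibitor wells for full effect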
#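 Material: reconstituted apoptosome with Apaf-1, cytochrome c, caspase-9, procaspase-3, dATP. Technique: Rh110 fluorescence intensity. Buffer or medium: pH 7.5 Hepes buffer with CHAPS, BSA, DTT. Times: 30 min plus 50 min, RT.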
# pPAFAH inh: inhibitors of human plasma PAF acetylhydrolase (pPAFAH); Q13093; recombinant pPAFAH, FP-rhodamine probe fluorescence polarization; inhibition, % at 3.39 µM; actives 1.5% (n = 330,000); AID 463082;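 active means inhibition above the mean inhibition across the screen plus 3 SD, cut at about 25% in these data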;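 further: inhibitors block binding of the rhodamine activity-based probe so polarization drops; 0% = enzyme with DMSO and 100% = wells lacking pPAFAH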
# Target sequence (Q13093 whole entry, looked up): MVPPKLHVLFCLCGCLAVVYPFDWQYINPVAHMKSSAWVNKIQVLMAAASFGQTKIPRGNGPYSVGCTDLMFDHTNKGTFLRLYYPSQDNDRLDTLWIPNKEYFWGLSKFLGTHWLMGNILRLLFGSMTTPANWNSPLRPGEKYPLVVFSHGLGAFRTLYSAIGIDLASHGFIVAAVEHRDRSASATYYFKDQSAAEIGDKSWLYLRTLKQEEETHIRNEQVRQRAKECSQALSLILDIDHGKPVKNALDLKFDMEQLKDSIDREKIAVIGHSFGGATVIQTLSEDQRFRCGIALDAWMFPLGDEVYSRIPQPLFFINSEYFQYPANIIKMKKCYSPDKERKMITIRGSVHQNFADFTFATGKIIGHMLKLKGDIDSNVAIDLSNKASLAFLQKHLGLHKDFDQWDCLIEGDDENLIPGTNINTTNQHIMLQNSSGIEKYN
# PAFAH1B3 FP inh: inhibitors of human PAFAH1B3 | Q15102 | recombinant PAFAH1B3, FP-rhodamine probe, fluorescence polarization | inhibition, % at 3.39 µM | actives 0.28% (n = 340,000);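 active means inhibition above the screen-wide average of all tested compounds plus 3 SD, cut at about 25% in these data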;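 further: 0% = enzyme with DMSO only and 100% = wells lacking PAFAH1B3 protein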
# PREPL inhibitor: human PREPL enzyme inhibition; Q4J6C6; recombinant PREPL, fluorescence polarization activity-based probe; inhibition, % at 5.96 µM; actives 0.68% (n = 320,000); AID 2751; in the data active means inhibition above about 43%;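 further: 0% = enzyme with DMSO and 100% = wells lacking enzyme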
# PAFAH1B2 inh: PAFAH1B2 (human) inhibition; P68402; recombinant PAFAH1B2, FP-rhodamine activity probe, fluorescence polarization; inhibition, % at 3.39 µM; actives 1.2% (n = 340,000); AID 492953;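 active means inhibition above the mean of all tested compounds plus 3 SD, cut at about 24% in these data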;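 further: 0% = enzyme with DMSO and 100% = wells lacking PAFAH1B2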
# pPAFAH confirm: pPAFAH (human) inhibition, confirmed; actives 72% (n = 2,300); recombinant pPAFAH, FP-Rh probe fluorescence polarization; inhibition, % at 3.39 µM; shares compounds with pPAFAH inh;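 active means mean inhibition of the triplicate above the hit cutoff set for the earlier primary screen, cut at about 25% in these data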;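 further: 0% = enzyme with DMSO and 100% = wells lacking pPAFAH enzyme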
# Active calls of the source: *; . = not tested or not shown.
SMILES,PAFAH2 FP inh,Apaf1 inhib,pPAFAH inh,PAFAH1B3 FP inh,PREPL inhibitor,PAFAH1B2 inh,pPAFAH confirm
CCCn1nc([N+](=O)[O-])c(C(C#N)c2nc3ccccc3o2)c(Cl)c1=O (centres undefined),46*,24,69*,28*,10,39*,58*
CC(/C=N/NC(=O)Cc1cc(=O)[nH][nH]1)=C\c1ccccc1,-4,60*,54*,1,16,9,3
Cc1ccccc1N=Nc1ccc(O)c2ncccc12,1,.,41*,9,6,3,36*
CN(C)c1ccc(-c2cc([C@H]3[C@@H]4C=CCC[C@@]4(C)C(=O)N3Cc3ccccc3)ccc2F)cc1,7,17,3,8,5,2,.
COc1ccccc1Oc1c(C)oc2c(CN3CCN(CCO)CC3)c(O)ccc2c1=O,.,9,41*,.,25,.,4
O=[N+]([O-])c1ccccc1N/N=C/c1cccc(O)c1O,2,-2,50*,0,29,-2,14
Oc1ccc(-c2csc(-c3ccccc3)n2)cc1O,0,5,45*,1,24,0,59*
O=c1oc2c(CN3CCCCC3)c(O)ccc2c2c1CCCC2,0,-8,38*,-5,14,-1,5
COc1cccc(NS(=O)(=O)c2ccc3c(c2)C2C=CCC2C(c2ccc(C(=O)O)cc2)N3)c1 (centres undefined),68*,.,61*,40*,37,36*,61*
CCOc1ccc(-n2c(C)cc(/C=N/Nc3nc(C)cc(=O)[nH]3)c2C)cc1,5,-5,43*,2,29,-2,85*
Cc1cc(=O)[nH]c(N/N=C/C2=C(N3CCOCC3)C(=C\c3ccc(Cl)cc3)/CC2)n1,8,19,54*,7,38,-1,47*
Cc1csc(N/N=C/c2ccc(O)c([N+](=O)[O-])c2)n1,26,10,40*,26*,3,12,11
COc1ccc(CN2C(=O)c3cccnc3C2=O)cc1S(=O)(=O)N1CCOc2ccccc21,4,-52,1,1,1,3,.
O=C(Nc1ccc2nc3ccccc3nc2c1)c1ccc(Br)cc1,-62,19,-21,-43,2,-28,.
CCNC(=O)COC(=O)CCNC(=O)c1ccc(Cl)cc1,-5,-12,-2,0,-3,4,.
CCCC[C@@H]1C=C(C(=O)O)[C@H](c2ccc(C#N)cc2)N1S(=O)(=O)c1ccc(C)cc1,-5,14,2,7,13,13,.
CCOC(=O)C1CCN(CCC(=O)Nc2ccc(Br)c(C)c2)CC1,-5,-8,.,8,.,1,.
CCOc1ccccc1C(=O)NCC(=O)OCc1csc(CC(=O)Nc2ccc(C)cc2)n1,29,8,37*,2,-27,0,18
COc1ccccc1N(C)S(=O)(=O)c1ccc(C(=O)Nc2nccs2)cc1,-2,0,1,-4,-16,3,.
CSc1nc(N(C)CCO)c2sc3nc(-c4ccco4)c4c(c3c2n1)CCC4,4,38,40*,-1,22,6,4
CCOC(=O)C1CCN(S(=O)(=O)c2ccc3c(c2)CC(=O)N3C)CC1,2,11,1,8,12,1,.
Nc1c(N(CCCO)C(=O)C2CCCCC2)c(=O)[nH]c(=O)n1Cc1ccccc1,-1,-10,5,3,27,4,.
Cc1ccc(C(=O)c2ccccc2C(=O)OCC(=O)NCCc2ccccc2)cc1,9,12,4,5,0,7,.
O=S(=O)(O)c1cccc2c(N=Nc3ccc(O)c4ncccc34)cccc12,66*,.,92*,64*,27,41*,91*
Cn1nnnc1SCCNS(=O)(=O)c1ccccc1,-3,-1,8,-3,-7,1,.
SMILES,PAFAH2 FP inh,Apaf1 inhib,pPAFAH inh,PAFAH1B3 FP inh,PREPL inhibitor,PAFAH1B2 inh,pPAFAH confirm
CCN1CCN(CCNC(=O)c2ccc(CS(=O)c3ccc(Cl)cc3)o2)CC1 (centres undefined),-4,-2,4,6,-4,-3,.
CN(CC(=O)Nc1ccccc1Cl)C(=O)COC(=O)c1ccc(=O)n(Cc2ccccc2)n1,4,-3,8,6,-7,-3,.
Nc1ccc2nc3c(=O)n(CCc4ccccc4)c(=O)[nH]c3nc2c1,.,10,17,.,21,.,.
COc1cc(C(=O)NCCCN2CCCC2=O)cc(Br)c1OCc1ccccc1,-11,-3,79*,-7,-2,-1,9
COc1ccccc1N1CC(C(=O)OCC(=O)Nc2c(C)cccc2C)CC1=O (centres undefined),-6,5,2,8,-2,4,.
CCCCn1c(=O)[nH]c2nc3cc(N)ccc3nc2c1=O,27,.,37*,4,22,14,14
O=C(Oc1nsnc1N1CCOCC1)N1CCCCC1,8,-3,57*,7,7,-2,50*
CCN(CC)CCOc1ncnc2c1oc1ccccc12,5,0,24,11,8,3,.
CCOC(=O)c1c(N)sc(=S)c2c1CCC2,28,17,49*,18,9,5,16
O=c1c2cc(NC(=S)NCc3cccnc3)ccc2nc2n1CCCCC2,3,-1,-5,14,-2,1,.
Cc1nc(C)n(CC(C)C(=O)N2CCN(S(=O)(=O)c3ccccc3)CC2)n1 (centres undefined),-4,3,3,3,11,3,.
CN(C)c1ccc(O)c2c1CC1CC3[C@@H](N(C)C)C(=O)C(C(N)=O)=C(O)[C@]3(O)C(=O)C1=C2O (some centres undefined),33*,-1,53*,29*,10,12,8
CCOC(=O)c1c(C)n(-c2ccc(C)cc2)c2ccc(OCC(O)CNCC3CCCO3)cc12 (centres undefined),-1,21,71*,5,29,5,70*
Cc1cc(=O)n(CCCc2ccccc2)[nH]1,-7,12,4,13,8,1,.
CCCCn1c(N)c(N(CCOC)C(=O)c2ccc(-c3cccc(C(F)(F)F)c3)o2)c(=O)[nH]c1=O,-10,11,39*,1,12,2,17
CCOc1ccc(NC(=O)/C(C#N)=C\c2ccc(N3CCCC3)c(C)c2)cc1,-3,.,.,-6,.,-3,.
N#Cc1ccc(N2CCCNCC2)nc1,-3,11,6,2,10,-3,.
